Experimental data from ChEMBL document CHEMBL5705901, “Exploiting selective BCL-2 family inhibitors to dissect cell survival dependencies and define improved strategies for cancer therapy” (Sci Transl Med, 2015).
pEC50, pKi: −log10 of the molar value.

Key:
[1] = molecular target: Apoptosis regulator Bcl-2 (Homo sapiens, UniProt P10415); assay: Binding affinity to Bcl-2 (unknown origin) assessed as dissociation constant incubated for 1 hrs by TR-FRET assay
[2] = Toxicity in Sprague-Dawley rat assessed as inhibition of […] by measuring reduction in circulating platelets at 50 mg/kg, po administered daily for 5 days and measured on day 6 by microscopic analysis; assay type: organism-based; conditions: in vivo, 144 h, time 6 day
Outline: (§1)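 Male Sprague-Dawley rats, n = 10 per group: docetaxel 5 mg/kg i.v. once, or oral inhibitor daily for 5 days (30, 50 or 7 mg/kg depending on agent), alone or combined with docetaxel, against vehicles. Total neutrophil and platelet counts in blood collected on day 6; Tukey-Kramer test versus vehicle.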

MOLT-4 = assay: Antiproliferative activity against Bcl-xl dependent human MOLT-4 cells assessed as reduction in cell viability by measuring effect concentration by CellTiter-Glo reagent based assay; assay type: functional
Bcl-2-like protein 1 = Bcl-2-like protein 1 (Homo sapiens, UniProt Q07817); assay: Binding affinity to Bcl-xl (unknown origin) assessed as dissociation constant incubated for 1 hrs by TR-FRET assay
Chain of Bcl-2-like protein 1 (Q07817 whole entry): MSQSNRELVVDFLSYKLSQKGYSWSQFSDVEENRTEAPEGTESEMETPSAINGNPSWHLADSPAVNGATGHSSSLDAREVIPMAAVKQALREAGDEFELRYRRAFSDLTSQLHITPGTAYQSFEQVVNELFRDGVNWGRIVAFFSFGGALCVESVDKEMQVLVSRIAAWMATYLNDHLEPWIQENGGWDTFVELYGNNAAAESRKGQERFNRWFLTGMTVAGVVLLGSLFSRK

[3] = Toxicity in Sprague-Dawley rat assessed as inhibition of granulopoiesis by measuring reduction in neutrophil count at 50 mg/kg, po administered daily for 5 days measured on day 6 in presence of docetaxel by microscopic analysis relative to control; assay type: organism-based; conditions: in vivo, 144 h, time 6 day; outline: as §1
[4] = Toxicity in Sprague-Dawley rat assessed as inhibition of granulopoiesis by measuring reduction in neutrophil count at 50 mg/kg, po administered daily for 5 days measured on day 6 by microscopic analysis relative to control; assay type: organism-based; parameters: scale not given: the % may be the effect or the level left; conditions: in vivo, 144 h, time 6 day; outline: as §1
[5] = molecular target: Induced myeloid leukemia cell differentiation protein Mcl-1 (Homo sapiens, UniProt Q07820); assay: Binding affinity to MCL-1 (unknown origin) assessed as dissociation constant incubated for 1 hrs by TR-FRET assay
Chain of Induced myeloid leukemia cell differentiation protein Mcl-1 (Q07820 whole entry): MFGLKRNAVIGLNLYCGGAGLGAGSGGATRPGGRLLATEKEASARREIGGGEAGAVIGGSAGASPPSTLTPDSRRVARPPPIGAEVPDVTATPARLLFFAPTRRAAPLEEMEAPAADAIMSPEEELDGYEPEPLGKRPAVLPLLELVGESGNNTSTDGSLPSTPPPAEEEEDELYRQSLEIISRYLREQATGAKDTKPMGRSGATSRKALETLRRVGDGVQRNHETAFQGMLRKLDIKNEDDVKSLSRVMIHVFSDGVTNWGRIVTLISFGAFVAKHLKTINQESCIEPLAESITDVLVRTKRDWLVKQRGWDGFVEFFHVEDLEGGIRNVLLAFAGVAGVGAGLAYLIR

Bcl-2-like protein 2 = molecular target: T1, Bcl-2-like protein 2 (Homo sapiens, UniProt Q92843); assay: Binding affinity to BCL-W (unknown origin) assessed as dissociation constant incubated for 1 hrs by TR-FRET assay
T1 sequence (Q92843 whole entry): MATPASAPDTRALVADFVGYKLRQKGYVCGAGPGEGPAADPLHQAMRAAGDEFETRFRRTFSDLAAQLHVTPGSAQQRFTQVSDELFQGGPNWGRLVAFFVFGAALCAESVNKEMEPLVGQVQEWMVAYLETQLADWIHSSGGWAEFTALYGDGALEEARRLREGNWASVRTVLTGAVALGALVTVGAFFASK

[6] = Toxicity in Sprague-Dawley rat assessed as inhibition of granulopoiesis by measuring reduction in neutrophil count at 30 mg/kg, po administered daily for 5 days measured on day 6 by microscopic analysis relative to control; assay type: organism-based; parameters: scale not given: the % may be the effect or the level left; conditions: in vivo, 144 h, time 6 day; outline: as §1
[7] = Toxicity in Sprague-Dawley rat assessed as inhibition of granulopoiesis by measuring reduction in neutrophil count at 30 mg/kg, po administered daily for 5 days measured on day 6 in the presence of docetaxel by microscopic analysis relative to control; assay type: organism-based; conditions: in vivo, 144 h, time 6 day; outline: as §1
[8] = Toxicity in Sprague-Dawley rat assessed as inhibition of […] by measuring reduction in circulating platelets at 30 mg/kg, po administered daily for 5 days and measured on day 6 by microscopic analysis; assay type: organism-based; conditions: in vivo, 144 h, time 6 day; outline: as §1

Chain of Apoptosis regulator Bcl-2 (P10415 whole entry): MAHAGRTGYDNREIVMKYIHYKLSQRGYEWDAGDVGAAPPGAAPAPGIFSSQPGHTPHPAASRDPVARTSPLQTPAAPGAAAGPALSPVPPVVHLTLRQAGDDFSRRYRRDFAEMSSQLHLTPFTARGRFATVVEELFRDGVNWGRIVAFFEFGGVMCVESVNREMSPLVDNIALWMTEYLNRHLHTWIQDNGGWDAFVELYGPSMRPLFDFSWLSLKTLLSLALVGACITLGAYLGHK

| Structure (SMILES) | pKi [1] | Activity [2] | pEC50 (MOLT-4) | pKi (Bcl-2-like protein 1) | Activity [3] | Activity [4] | pKi [5] | pKi (Bcl-2-like protein 2) | Activity [6] | Activity [7] | Activity [8] |
| --- | --- | --- | --- | --- | --- | --- | --- | --- | --- | --- | --- |
| CO[C@H]1CC[C@H](CNc2ccc(S(=O)(=O)NC(=O)c3ccc(N4CCN(CC5=C(c6ccc(Cl)cc6)CC(C)(C)CC5)CC4)cc3Oc3cnc4[nH]ccc4c3)cc2[N+](=O)[O-])CC1 [A-1211212] | > 11.00 | Non-Toxic | < 5.30 | 7.85 | Toxic | 41% | < 6.35 | 6.07 | – | – | – |
| CC1(C)CCC(CN2CCN(c3ccc(C(=O)NS(=O)(=O)c4ccc(N[C@H](CCN5CCOCC5)CSc5ccccc5)c(S(=O)(=O)C(F)(F)Cl)c4)cc3)CC2)=C(c2ccc(Cl)cc2)C1 | 10.32 | – | 6.87 | 9.33 | – | – | < 5.41 | 8.70 | 41% | Toxic | Toxic |
